Measurements taken from ChEMBL document CHEMBL1828498, “Identification and characterization of a novel integrin-linked kinase inhibitor” (J Med Chem, 2011).
Active and inactive are the calls of the source. No rule for the calls is given here.

Assays:
[1] = system: 3-phosphoinositide dependent protein kinase-2, PDK2; test: Inhibition of PDK2 in human PC3 cells assessed as Akt Ser-473 dephosphorylation by Western blot analysis; type: functional, cell-based; details: PC-3
In short: (§1)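 Cells exposed 24 h in 5% FBS medium, final DMSO 0.1%; lysed in 1% SDS/10 mM EDTA/50 mM Tris pH 8.1, equal protein on SDS-PAGE, nitrocellulose, primary antibody 1:1000 at 4°C for 2 h, HRP secondary 1:5000, ECL detection; blots representative of three independent experiments.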

[2] = target: T1, 3-phosphoinositide-dependent protein kinase 1 (Homo sapiens) (UniProt O15530); test: Inhibition of PDK2 in human PC3 cells assessed as Akt Thr-308 dephosphorylation by Western blot analysis; type: functional, cell-based; details: PC-3; in short: as §1
T1 sequence (whole entry): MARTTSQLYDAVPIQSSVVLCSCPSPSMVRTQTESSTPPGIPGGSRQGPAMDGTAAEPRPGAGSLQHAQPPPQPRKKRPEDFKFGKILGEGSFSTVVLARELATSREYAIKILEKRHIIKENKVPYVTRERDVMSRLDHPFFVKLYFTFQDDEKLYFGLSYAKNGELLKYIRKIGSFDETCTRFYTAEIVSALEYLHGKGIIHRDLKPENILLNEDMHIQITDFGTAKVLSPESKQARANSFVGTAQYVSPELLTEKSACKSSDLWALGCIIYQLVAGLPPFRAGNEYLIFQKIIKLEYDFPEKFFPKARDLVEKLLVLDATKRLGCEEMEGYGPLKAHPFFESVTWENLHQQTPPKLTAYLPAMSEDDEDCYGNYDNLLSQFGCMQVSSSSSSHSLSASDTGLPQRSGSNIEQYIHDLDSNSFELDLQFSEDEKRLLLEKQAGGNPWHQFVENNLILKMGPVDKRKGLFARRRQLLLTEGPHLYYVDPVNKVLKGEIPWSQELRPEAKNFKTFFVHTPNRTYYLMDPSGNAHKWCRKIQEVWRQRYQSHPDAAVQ

For O=C(c1cccc([N+](=O)[O-])c1)N1CCN(c2ccc(-n3nc(C(F)(F)F)cc3-c3ccc4c(ccc5ccccc54)c3)cc2)CC1, the inhibition [1] was “inactive” and the inhibition [2] was “inactive”.
In the case of NS(=O)(=O)Nc1ccc(-n2nc(C(F)(F)F)cc2-c2ccc3c(ccc4ccccc43)c2)cc1, the inhibition [1] is reported as “inactive” and the inhibition [2] is reported as “inactive”.
CNC(=O)CCc1cc(-c2ccc(-c3ccc(C(F)(F)F)cc3)cc2)n(-c2ccc(N3CCOCC3)cc2)n1 was tested, and the inhibition [1] was “inactive” and the inhibition [2] was “inactive”.
With CCNC(=O)CCc1cc(-c2ccc(-c3ccc(C(F)(F)F)cc3)cc2)n(-c2ccc(N3CCNCC3)cc2)n1 the inhibition [1] was “Active” and the inhibition [2] was “inactive”.
In the case of CC(=O)c1cc(C(=O)N2CCN(c3ccc(-n4nc(C(F)(F)F)cc4-c4ccc5c(ccc6ccccc65)c4)cc3)CC2)ccc1Cl, the inhibition [1] is reported as “inactive” and the inhibition [2] is reported as “inactive”.
For CCNC(=O)CCc1cc(-c2ccc(-c3ccc(C(F)(F)F)cc3)cc2)n(-c2ccc(NC(=O)CCN)cc2)n1, the inhibition [1] was “inactive” and the inhibition [2] was “inactive”.
In the case of CNC(=O)CCc1cc(-c2ccc3c(ccc4ccccc43)c2)n(-c2ccc(N3CCNCC3)cc2)n1, the inhibition [1] is reported as “inactive” and the inhibition [2] is reported as “inactive”.
CC(=O)Nc1ccc(S(=O)(=O)N2CCN(c3ccc(-n4nc(C(F)(F)F)cc4-c4ccc5c(ccc6ccccc65)c4)cc3)CC2)cc1 was tested, and the inhibition [1] was “inactive” and the inhibition [2] was “inactive”.
With O=[N+]([O-])c1ccc(S(=O)(=O)N2CCN(c3ccc(-n4nc(C(F)(F)F)cc4-c4ccc5c(ccc6ccccc65)c4)cc3)CC2)c([N+](=O)[O-])c1 the inhibition [1] was “inactive” and the inhibition [2] was “inactive”.
With O=C1CCC(=O)N1c1ccc(-n2nc(C(F)(F)F)cc2-c2ccc3c(ccc4ccccc43)c2)cc1 the inhibition [1] was “inactive” and the inhibition [2] was “inactive”.
N#Cc1ccc(C(=O)N2CCN(c3ccc(-n4nc(C(F)(F)F)cc4-c4ccc5c(ccc6ccccc65)c4)cc3)CC2)cc1 was tested, and the inhibition [1] was “inactive” and the inhibition [2] was “inactive”.
With N#Cc1cccc(C(=O)N2CCN(c3ccc(-n4nc(C(F)(F)F)cc4-c4ccc5c(ccc6ccccc65)c4)cc3)CC2)c1 the inhibition [1] was “inactive” and the inhibition [2] was “inactive”.
With NC(=O)CCNc1ccc(-n2nc(C(F)(F)F)cc2-c2ccc3c(ccc4ccccc43)c2)cc1 the inhibition [1] was “inactive” and the inhibition [2] was “inactive”.
In the case of O=C(c1ccc([N+](=O)[O-])cc1)N1CCN(c2ccc(-n3nc(C(F)(F)F)cc3-c3ccc4c(ccc5ccccc54)c3)cc2)CC1, the inhibition [1] is reported as “inactive” and the inhibition [2] is reported as “inactive”.
In the case of CNC(=O)c1cc(-c2ccc(-c3ccc(C(F)(F)F)cc3)cc2)n(-c2ccc(N3CCNCC3)cc2)n1, the inhibition [1] is reported as “inactive” and the inhibition [2] is reported as “inactive”.
In the case of NCCC(=O)Nc1ccc(-n2nc(C(F)(F)F)cc2-c2ccc3ccc4ccccc4c3c2)cc1, the inhibition [1] is reported as “inactive” and the inhibition [2] is reported as “inactive”.
With NCCC(=O)Nc1ccc(-n2nc(C(F)(F)F)cc2-c2ccc3c(c2)oc2ccccc23)cc1 the inhibition [1] was “inactive” and the inhibition [2] was “inactive”.
CCC(C)C(N)C(=O)Nc1ccc(-n2nc(C(F)(F)F)cc2-c2ccc(-c3ccc(C(F)(F)F)cc3)cc2)cc1 (centres undefined) was tested, and the inhibition [1] was “inactive” and the inhibition [2] was “inactive”.
For FC(F)(F)c1ccc(-c2ccc(-c3cc(C(F)(F)F)nn3-c3ccc(N4CCNCC4)cc3)cc2)cc1, the inhibition [1] was “inactive” and the inhibition [2] was “inactive”.
In the case of O=C(Nc1ccc(-n2nc(C(F)(F)F)cc2-c2ccc3c(ccc4ccccc43)c2)cc1)N1CCOCC1, the inhibition [1] is reported as “inactive” and the inhibition [2] is reported as “inactive”.
In the case of CNC(=O)c1cc(-c2ccc3ccc4ccccc4c3c2)n(-c2ccc(NC(=O)CN)cc2)n1, the inhibition [1] is reported as “inactive” and the inhibition [2] is reported as “inactive”.
With NCCC(=O)Nc1ccc(-n2nc(C(F)(F)F)cc2-c2ccc3c(ccc4ccccc43)c2)cc1 the inhibition [1] was “inactive” and the inhibition [2] was “inactive”.
For CNC(=O)c1cc(-c2ccc(-c3ccc(C(F)(F)F)cc3)cc2)n(-c2ccc(NC(=O)CCN)cc2)n1, the inhibition [1] was “inactive” and the inhibition [2] was “inactive”.
In the case of CNC(=O)CCc1cc(-c2ccc(-c3ccc(C#N)cc3)cc2)n(-c2ccc(N3CCNCC3)cc2)n1, the inhibition [1] is reported as “inactive” and the inhibition [2] is reported as “inactive”.
CCNC(=O)c1cc(-c2ccc(-c3ccc(C(F)(F)F)cc3)cc2)n(-c2ccc(NC(=O)CCN)cc2)n1 was tested, and the inhibition [1] was “inactive” and the inhibition [2] was “inactive”.
In the case of CCNC(=O)c1cc(-c2ccc3ccc4ccccc4c3c2)n(-c2ccc(NC(=O)CN)cc2)n1, the inhibition [1] is reported as “inactive” and the inhibition [2] is reported as “inactive”.
O=C(c1ccc(Cl)c([N+](=O)[O-])c1)N1CCN(c2ccc(-n3nc(C(F)(F)F)cc3-c3ccc4c(ccc5ccccc54)c3)cc2)CC1 was tested, and the inhibition [1] was “inactive” and the inhibition [2] was “inactive”.
In the case of O=C(c1ccc(OC(F)(F)F)cc1)N1CCN(c2ccc(-n3nc(C(F)(F)F)cc3-c3ccc4c(ccc5ccccc54)c3)cc2)CC1, the inhibition [1] is reported as “inactive” and the inhibition [2] is reported as “inactive”.
With O=C(c1ccncc1)N1CCN(c2ccc(-n3nc(C(F)(F)F)cc3-c3ccc4c(ccc5ccccc54)c3)cc2)CC1 the inhibition [1] was “inactive” and the inhibition [2] was “inactive”.
O=[N+]([O-])c1ccc(S(=O)(=O)N2CCN(c3ccc(-n4nc(C(F)(F)F)cc4-c4ccc5c(ccc6ccccc65)c4)cc3)CC2)cc1 was tested, and the inhibition [1] was “inactive” and the inhibition [2] was “inactive”.
CCNC(=O)c1cc(-c2ccc3ccc4ccccc4c3c2)n(-c2ccc(NC(=O)CCN)cc2)n1 was tested, and the inhibition [1] was “inactive” and the inhibition [2] was “inactive”.
For NCC(=O)Nc1ccc(-n2nc(C(F)(F)F)cc2-c2ccc3ccc4ccccc4c3c2)cc1, the inhibition [1] was “inactive” and the inhibition [2] was “inactive”.
In the case of NCCC(=O)Nc1ccc(-n2nc(C(F)(F)F)cc2-c2ccc(-c3ccc(C(F)(F)F)cc3)cc2)cc1, the inhibition [1] is reported as “inactive” and the inhibition [2] is reported as “inactive”.
In the case of NCCCC[C@@H](N)C(=O)Nc1ccc(-n2nc(C(F)(F)F)cc2-c2ccc3c(ccc4ccccc43)c2)cc1, the inhibition [1] is reported as “inactive” and the inhibition [2] is reported as “inactive”.
In the case of CC(C)NC(=O)CCc1cc(-c2ccc(-c3ccc(C(F)(F)F)cc3)cc2)n(-c2ccc(NC(=O)CCN)cc2)n1, the inhibition [1] is reported as “inactive” and the inhibition [2] is reported as “inactive”.
CC(C)CC(N)C(=O)Nc1ccc(-n2nc(C(F)(F)F)cc2-c2ccc(-c3ccc(C(F)(F)F)cc3)cc2)cc1 (centres undefined) was tested, and the inhibition [1] was “inactive” and the inhibition [2] was “inactive”.
CNC(=O)c1cc(-c2ccc3c(ccc4ccccc43)c2)n(-c2ccc(NC(=O)CCN)cc2)n1 was tested, and the inhibition [1] was “inactive” and the inhibition [2] was “inactive”.
In the case of NC(=O)c1ccc(C(=O)N2CCN(c3ccc(-n4nc(C(F)(F)F)cc4-c4ccc5c(ccc6ccccc65)c4)cc3)CC2)cc1, the inhibition [1] is reported as “inactive” and the inhibition [2] is reported as “inactive”.
In the case of NCCCC[C@H](N)C(=O)Nc1ccc(-n2nc(C(F)(F)F)cc2-c2ccc3c(ccc4ccccc43)c2)cc1, the inhibition [1] is reported as “inactive” and the inhibition [2] is reported as “inactive”.
NC(Cc1ccccc1)C(=O)Nc1ccc(-n2nc(C(F)(F)F)cc2-c2ccc(-c3ccc(C(F)(F)F)cc3)cc2)cc1 (centres undefined) was tested, and the inhibition [1] was “inactive” and the inhibition [2] was “inactive”.
With NS(=O)(=O)c1ccc(-n2nc(C(F)(F)F)cc2-c2ccc3c(ccc4ccccc43)c2)cc1 the inhibition [1] was “inactive” and the inhibition [2] was “inactive”.
With CC(=O)c1ccc(S(=O)(=O)N2CCN(c3ccc(-n4nc(C(F)(F)F)cc4-c4ccc5c(ccc6ccccc65)c4)cc3)CC2)cc1 the inhibition [1] was “inactive” and the inhibition [2] was “inactive”.
